A short description of data set [1]: Tmax in Sprague-Dawley rat at 10 mg/kg, po by LC-ESI-MS analysis. To be noted: in vivo. The data set is classed as ADME, organism-based. A digest of the protocol:
(§1)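 SD rats dosed orally (3 or 10 mg/kg) or by intravenous injection (1 mg/kg). Plasma PK parameters derived per route: Cmax, AUC0-t, Tmax, t1/2 and F after oral dosing; CL, AUC0-t, MRT, t1/2 and Vdss after iv dosing. Mean ± SD from three independent experiments (n = 3).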

Data set [2] addresses ATP-binding cassette sub-family C member 2 (Homo sapiens, UniProt Q92887). Nature of the data set: Inhibition of human MRP2.
Data set [3] concerns Rattus norvegicus. Put plainly: Antidiabetic activity in Sprague-Dawley rat assessed as reduction in blood glucose AUC (0 to 60 mins) at 10 mg/kg, po administered 60 mins prior to glucose challenge by OGTT. The data set is classed as functional, organism-based. An outline of the steps:
(§2)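 OGTT in SD rats: compound given orally 60 min before a 3.0 g/kg glucose challenge. Blood glucose followed over time, and AUC0-60min or AUC0-120min calculated versus vehicle group. Mean ± SD, n = 8.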

In data set [4] the test system is Rattus norvegicus. Nature of the data set: Antidiabetic activity in Sprague-Dawley rat assessed as reduction in blood glucose AUC (0 to 120 mins) at 10 mg/kg, po administered 60 mins prior to glucose challenge by OGTT. The data set is classed as functional, organism-based. A digest of the protocol:
as §2

The nature of data set [5]: Elimination half life in Sprague-Dawley rat at 10 mg/kg, po by LC-ESI-MS analysis. The data set is classed as ADME, organism-based. To be noted: in vivo, read-out: beta t1/2 (converted). An outline of the steps: as §1
The target in data set [6] is T1, Solute carrier organic anion transporter family member 1B1 (Homo sapiens, UniProt Q9Y6L6).
T1 sequence (Q9Y6L6 whole entry): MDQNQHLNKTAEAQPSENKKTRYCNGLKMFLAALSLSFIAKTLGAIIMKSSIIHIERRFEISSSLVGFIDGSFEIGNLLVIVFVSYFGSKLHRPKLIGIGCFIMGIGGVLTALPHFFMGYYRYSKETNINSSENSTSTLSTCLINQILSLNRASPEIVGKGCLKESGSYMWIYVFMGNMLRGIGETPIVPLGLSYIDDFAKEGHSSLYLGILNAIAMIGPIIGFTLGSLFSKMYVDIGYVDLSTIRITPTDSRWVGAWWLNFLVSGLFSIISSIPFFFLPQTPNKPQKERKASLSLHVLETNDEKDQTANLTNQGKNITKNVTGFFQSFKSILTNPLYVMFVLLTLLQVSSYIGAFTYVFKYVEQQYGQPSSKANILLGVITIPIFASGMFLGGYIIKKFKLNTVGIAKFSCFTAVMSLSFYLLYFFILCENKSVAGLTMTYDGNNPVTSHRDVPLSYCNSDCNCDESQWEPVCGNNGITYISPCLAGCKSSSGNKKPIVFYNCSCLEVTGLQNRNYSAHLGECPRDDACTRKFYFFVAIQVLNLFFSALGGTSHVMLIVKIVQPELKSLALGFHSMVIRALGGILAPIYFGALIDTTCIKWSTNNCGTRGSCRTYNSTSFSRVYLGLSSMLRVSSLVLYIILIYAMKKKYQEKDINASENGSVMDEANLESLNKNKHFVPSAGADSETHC
Put plainly: Inhibition of human OATP1BA.

The subject of data set [7] is Rattus norvegicus. Nature of the data set: Antidiabetic activity in Sprague-Dawley rat assessed as reduction in blood glucose excursion at 10 mg/kg, po administered 60 mins prior to glucose challenge by OGTT. The data set is classed as functional, organism-based. An outline of the steps:
as §2

Data set [8] concerns the target T2, Solute carrier organic anion transporter family member 1B3 (Homo sapiens, UniProt Q9NPD5).
T2 sequence (Q9NPD5 whole entry): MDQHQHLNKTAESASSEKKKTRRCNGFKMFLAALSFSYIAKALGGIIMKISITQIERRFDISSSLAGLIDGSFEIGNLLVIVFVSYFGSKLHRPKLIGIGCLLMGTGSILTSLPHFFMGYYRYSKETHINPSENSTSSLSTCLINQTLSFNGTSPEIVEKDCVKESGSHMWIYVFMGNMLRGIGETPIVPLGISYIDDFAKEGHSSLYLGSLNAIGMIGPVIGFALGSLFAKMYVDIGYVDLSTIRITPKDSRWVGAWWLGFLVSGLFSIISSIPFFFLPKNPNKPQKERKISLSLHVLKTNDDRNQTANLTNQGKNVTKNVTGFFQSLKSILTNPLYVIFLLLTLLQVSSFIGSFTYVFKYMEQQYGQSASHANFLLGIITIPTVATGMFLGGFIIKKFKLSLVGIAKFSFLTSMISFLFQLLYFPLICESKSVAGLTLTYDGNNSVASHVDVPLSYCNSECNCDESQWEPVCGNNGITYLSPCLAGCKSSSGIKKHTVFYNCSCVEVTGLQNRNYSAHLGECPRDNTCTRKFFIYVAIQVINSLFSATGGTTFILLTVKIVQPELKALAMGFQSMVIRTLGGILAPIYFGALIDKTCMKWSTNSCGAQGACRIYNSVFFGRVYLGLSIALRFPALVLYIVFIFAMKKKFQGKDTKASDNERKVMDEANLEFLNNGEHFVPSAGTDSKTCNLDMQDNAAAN
Nature of the data set: Inhibition of human OATP1B3. The class given is ADME.

Data set [9] in a line: AUC (0 to t) in Sprague-Dawley rat at 10 mg/kg, po by LC-ESI-MS analysis. The class given is ADME, organism-based. The settings on record: in vivo. An outline of the steps: as §1
Data set [10] relates to Hepatocyte. Nature of the data set: Toxicity in sandwich-cultured Sprague-Dawley rat hepatocytes assessed as inhibition of hepatobiliary transport by measuring biliary excretion index at 20 to 40 uM after 15 mins in presence of d8-TCA by LC-MS/MS analysis. The class given is cell-based. The settings on record: 0.25 h. A digest of the protocol:
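Sandwich-cultured rat hepatocytes incubated with compound and d8-TCA in standard (Ca2+-containing) or Ca2+-free buffer. Cellular d8-TCA measured, and the biliary excretion index calculated as the fraction of accumulated bile acid excreted into bile. Mean of three independent experiments.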

Data set [11] in a line: Cmax in Sprague-Dawley rat at 10 mg/kg, po by LC-ESI-MS analysis. Set-up: dose 10 mg/kg, route oral. The class given is ADME, organism-based. The settings on record: in vivo. A digest of the protocol: as §1

SMILES strings stand for the structures. pIC50: −log10 of the molar value. Calls of active or inactive are those of the source. No cut-off for these calls is given here.

Chain of ATP-binding cassette sub-family C member 2 (Q92887 whole entry): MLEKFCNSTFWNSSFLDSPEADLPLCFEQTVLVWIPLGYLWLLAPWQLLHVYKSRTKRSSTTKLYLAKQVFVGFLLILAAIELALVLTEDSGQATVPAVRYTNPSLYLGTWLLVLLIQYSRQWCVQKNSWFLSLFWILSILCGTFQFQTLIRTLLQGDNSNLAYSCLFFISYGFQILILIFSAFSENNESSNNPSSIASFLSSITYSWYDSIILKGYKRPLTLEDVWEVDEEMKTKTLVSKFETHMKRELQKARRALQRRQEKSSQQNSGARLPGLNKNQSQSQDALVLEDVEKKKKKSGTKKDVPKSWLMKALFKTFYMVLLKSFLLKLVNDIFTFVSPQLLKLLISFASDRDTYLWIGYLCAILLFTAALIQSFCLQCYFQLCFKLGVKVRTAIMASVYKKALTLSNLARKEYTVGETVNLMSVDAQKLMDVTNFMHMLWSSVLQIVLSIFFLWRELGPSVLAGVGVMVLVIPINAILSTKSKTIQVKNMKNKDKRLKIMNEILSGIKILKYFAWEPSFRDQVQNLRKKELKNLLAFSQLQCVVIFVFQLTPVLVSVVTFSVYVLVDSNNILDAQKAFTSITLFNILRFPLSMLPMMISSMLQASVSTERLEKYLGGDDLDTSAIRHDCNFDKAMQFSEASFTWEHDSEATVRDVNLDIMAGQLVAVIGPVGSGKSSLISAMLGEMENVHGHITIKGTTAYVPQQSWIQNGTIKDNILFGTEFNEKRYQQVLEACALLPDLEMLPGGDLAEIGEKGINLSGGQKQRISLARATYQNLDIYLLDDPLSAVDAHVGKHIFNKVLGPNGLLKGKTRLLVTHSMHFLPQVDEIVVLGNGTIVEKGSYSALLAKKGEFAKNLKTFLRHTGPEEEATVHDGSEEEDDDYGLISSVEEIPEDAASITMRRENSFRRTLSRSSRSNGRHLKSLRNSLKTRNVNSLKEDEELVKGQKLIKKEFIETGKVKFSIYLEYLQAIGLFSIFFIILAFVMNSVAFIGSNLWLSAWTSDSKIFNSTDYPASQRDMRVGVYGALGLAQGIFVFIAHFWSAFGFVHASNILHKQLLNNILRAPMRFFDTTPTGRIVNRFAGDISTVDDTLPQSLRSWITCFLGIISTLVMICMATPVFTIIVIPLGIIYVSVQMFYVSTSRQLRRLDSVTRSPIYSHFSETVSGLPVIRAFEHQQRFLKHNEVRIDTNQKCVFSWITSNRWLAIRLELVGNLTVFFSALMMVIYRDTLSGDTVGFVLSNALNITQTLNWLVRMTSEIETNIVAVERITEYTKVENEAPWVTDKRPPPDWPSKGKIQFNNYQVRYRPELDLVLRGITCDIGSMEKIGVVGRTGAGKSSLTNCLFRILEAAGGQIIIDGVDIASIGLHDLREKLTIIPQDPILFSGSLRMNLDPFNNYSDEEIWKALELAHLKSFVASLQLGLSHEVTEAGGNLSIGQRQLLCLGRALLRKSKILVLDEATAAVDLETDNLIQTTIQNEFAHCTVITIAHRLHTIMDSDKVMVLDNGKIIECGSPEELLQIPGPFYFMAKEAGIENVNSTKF

`Cc1cc(OCCCS(C)(=O)=O)cc(C)c1-c1cccc(COc2ccc3c(c2)OC[C@H]3CC(=O)O)c1`: the Tmax in data set [1] is 3.5 h. The negative logarithm of the IC50 (pIC50) in [2] was 5.62; in data set [6] it was 5.64; in data set [8], 4.95. For the same compound, the outcome in data set [3], in data set [4] and in [7] was Active. Also, in data set [5], the half-life is 3.94 h. In [9], this compound showed an area under the curve AUC(0-t) of 137 µg·h/mL. In addition, the Activity result in data set [10] is on record as “Toxic”. In data set [11], this compound gave a peak concentration (Cmax) of 19400 ng/mL.

These data come from ChEMBL document CHEMBL4261634, “Design and optimization of 2,3-dihydrobenzo[b][1,4]dioxine propanoic acids as novel GPR40 agonists with improved pharmacokinetic and safety profiles” (Bioorg Med Chem, 2018).
